Assay results taken from ChEMBL document CHEMBL3272018, “Synthesis of aziridinylallylaminophosphine oxides and sulfides as potential adjuvant cancer chemotherapeutic agents” (J Med Chem, 1976).
The source made the active and inactive calls. The calls are words filed in the database; no cut-off is given here.

Legend:
[1] = tested on: W256; test: Antitumor activity against rat Walker 256 cells intramuscularly allografted in rat assessed as survival rate at 0.125 mg/kg, qd administered for 5 days; type: functional, organism-based; design: dose 0.125 mg/kg
Outline: (§1)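 Rats bearing Walker 256 carcinoma as a solid tumor; lines 1-8 use a cytoxan-resistant Walker 256 subline. Dosed once daily for 5 days. Treated (T) and untreated control (C) groups are compared, and the response is given as T/C percentage, reflecting increase in survival time. Host weight change is the average weight change of the test group minus that of the controls, in grams.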

[2] = tested on: W256; test: Antitumor activity against cytoxan-resistant rat Walker 256 cells intramuscularly allografted in rat assessed as tumor growth inhibition at 0.25 mg/kg, qd administered for 5 days relative to control; type: functional; details: W256, im, 120 h, route intramuscular, read-out: TGI
Outline: (§2)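 Dosed once daily for 5 days. Response is tumor progression in treated (T) versus untreated control (C) animals, expressed as T/C percentage. Host weight change is reported as the average net weight change of the test group minus that of the controls, in grams.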

[3] = tested on: Musca domestica; test: Toxicity in male house fly assessed as lowest dose required to cause complete sterility administered in sugar; type: organism-based; details: in vivo, po
[4] = tested on: W256; test: Antitumor activity against cytoxan-resistant rat Walker 256 cells intramuscularly allografted in rat assessed as survival rate at 1 mg/kg, qd administered for 5 days; type: functional, organism-based; design: dose 1 mg/kg; outline: as §1
[5] = tested on: W256; test: Antitumor activity against cytoxan-resistant rat Walker 256 cells intramuscularly allografted in rat assessed as tumor growth inhibition at 0.5 mg/kg, qd administered for 5 days relative to control; type: functional; details: W256, im, 120 h, route intramuscular, read-out: TGI; outline: as §2
[6] = Toxicity in rat allografted with rat Walker 256 cells intramuscularly; type: organism-based
[7] = Therapeutic index, ratio of LD50 for rat allografted with rat Walker 256 cells to ED10 for antitumor activity against rat Walker 256 cells intramuscularly allografted in rat; type: cell-based; details: read-out: TI
Outline: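 Therapeutic index is LD50/ED10 in the Walker 256 solid tumour system. ED10 is the dose giving a 10% tumour weight reduction, with values extrapolated from dose-response data.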

[8] = tested on: W256; test: Antitumor activity against rat Walker 256 cells intramuscularly allografted in rat assessed as tumor growth inhibition at 0.062 mg/kg, qd administered for 5 days relative to control; type: functional; details: W256, im, 120 h, route intramuscular, read-out: TGI; outline: as §2
[9] = tested on: W256; test: Antitumor activity against rat Walker 256 cells intramuscularly allografted in rat assessed as tumor growth inhibition at 0.125 mg/kg, qd administered for 5 days relative to control; type: functional; details: W256, im, 120 h, route intramuscular, read-out: TGI; outline: as §2
[10] = Therapeutic index, ratio of LD50 for rat allografted with cytoxan-resistant rat Walker 256 cells to ED10 for antitumor activity against rat Walker 256 cells allografted in rat; details: read-out: TI
Outline: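 Therapeutic index is LD50/ED10 in cytoxan-resistant Walker 256 solid tumour in rats. ED10 is the dose giving a 10% reduction, extrapolated from dose-response data.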

[11] = species on record: Rattus norvegicus; test: Toxicity in Wistar-Furth rat assessed as decrease in secondary spermatocytes measured for 24 hrs; type: organism-based; details: in vivo
Outline: (§3)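 Wistar-Furth rats were injected daily for 5 days at the antifertility-study doses of 1 or 5 mg/kg, depending on agent. Testes or ovaries were taken at sacrifice after 1, 3 or 24 h. Cryostat frozen sections were fixed in 95% alcohol for 10 min and stained with acridine orange (DNA green, RNA red). Results were compared with untreated controls.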

[12] = tested on: W256; test: Antitumor activity against rat Walker 256 cells intramuscularly allografted in rat assessed as tumor growth inhibition at 2 mg/kg, qd administered for 5 days relative to control; type: functional; details: W256, im, 120 h, route intramuscular, read-out: TGI
Outline: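 Walker 256 carcinoma grown as a solid tumour in rats, with one injection daily for 5 days. Response is given as T/C %, the treated-group measure over the untreated-control tumour measure; a smaller value means more activity. Host toxicity is the mean net weight change of treated minus control animals, in grams.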

[13] = tested on: Rattus norvegicus; test: Toxicity in rat allografted with rat Walker 256 cells intramuscularly assessed as change in body weight at 0.5 mg/kg, qd administered for 5 days; type: organism-based; design: dose 0.5 mg/kg, route intramuscular; details: in vivo, im, 120 h
Outline: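 Walker 256 carcinoma solid-tumour system in rats (parent line, or the line resistant to cytoxan). Dosing was one injection per day for 5 days. Toxicity was taken as the average net body-weight change of the treated group minus the average net weight change of the untreated tumour-bearing controls, in grams.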

[14] = tested on: W256; test: Antitumor activity against rat Walker 256 cells intramuscularly allografted in rat assessed as tumor growth inhibition at 0.5 mg/kg, qd administered for 5 days relative to control; type: functional; details: W256, im, 120 h, route intramuscular, read-out: TGI; outline: as §2
[15] = tested on: Musca domestica; test: Toxicity in male house fly assessed as lowest dose required to cause complete sterility administered in food; type: organism-based; details: in vivo, po
[16] = tested on: W256; test: Antitumor activity against cytoxan-resistant rat Walker 256 cells intramuscularly allografted in rat assessed as tumor growth inhibition at 0.12 mg/kg, qd administered for 5 days relative to control; type: functional; details: W256, im, 120 h, route intramuscular, read-out: TGI; outline: as §2
[17] = tested on: W256; test: Antitumor activity against cytoxan-resistant rat Walker 256 cells intramuscularly allografted in rat assessed as survival rate at 0.25 mg/kg, qd administered for 5 days; type: functional, organism-based; design: dose 0.25 mg/kg; outline: as §1
[18] = species on record: Rattus norvegicus; test: Toxicity in Wistar-Furth rat assessed as effect on ovary measured for 24 hrs; type: organism-based, Female gonad; details: in vivo; outline: as §3
[19] = species on record: Rattus norvegicus; test: Toxicity in Wistar-Furth rat assessed as decrease in mature spermatocytes measured for 24 hrs; type: organism-based; details: in vivo; outline: as §3
[20] = tested on: W256; test: Antitumor activity against rat Walker 256 cells intramuscularly allografted in rat assessed as survival rate at 0.062 mg/kg, qd administered for 5 days; type: functional, organism-based; design: dose 0.062 mg/kg; outline: as §1
[21] = tested on: W256; test: Antitumor activity against rat Walker 256 cells intramuscularly allografted in rat assessed as tumor growth inhibition at 1 mg/kg, qd administered for 5 days relative to control; type: functional; details: W256, im, 120 h, route intramuscular, read-out: TGI; outline: as §2

For `C=CCN(CC=C)P(=O)(N1CC1)N1CC1`, the Activity [1] was “Active”, the inhibition in vivo at 0.25 mg/kg [2] was 60% and the Activity [3] was 0.05%. The Activity [4] was “Active”, the inhibition in vivo at 0.5 mg/kg [5] was 58% and the LD50 [6] was 5 mg/kg. It also gave a selectivity ratio [7] of 10, an inhibition in vivo at 0.062 mg/kg [8] of 7% and an inhibition in vivo at 0.125 mg/kg [9] of 1%. For the same molecule, the selectivity ratio [10] was 2.5, the Activity [11] was “Toxic” and the inhibition in vivo at 2 mg/kg [12] was 0%. The Activity [13] was -6 g, the inhibition in vivo at 0.5 mg/kg [14] was 0% and the Activity [15] was 0.1%. For the same molecule, the inhibition in vivo at 0.12 mg/kg [16] was 98%, the Activity [17] was “Active” and the Activity [18] was “Non-toxic”. The Activity [19] was “Non-toxic”, the Activity [20] was “Active” and the inhibition in vivo at 1 mg/kg [21] was 0%.
